The test system of assay [1] is Cdc42. Kind of assay: cellular Cdc42/Rac1 GTP-loading by G-LISA – cell lysate, ELISA, panel, Ras-related GTPase inhibitor project, profiling panel (AID 2375). The note with it: NIH 3T3 cells, EGF-stimulated, PAK G-LISA active GTPase, stronger effect = lower value. The essentials:
(§1)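 Material: 3T3 cell lysates captured on PAK-coated microwells / Medium: serum-free medium / Probe or stimulus: EGF 10 ng/ml, with or without / Dosing: compound at 1 and 10 µM / Technique: colorimetric ELISA with PAK capture of active GTPase / Controls: EGF-stimulated lysate maximum, unstimulated lysate baseline, 1 ng GTPase standard / Replicates: duplicates over several trials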

Assay [2] concerns Rac1. Described as above. The note with it: NIH 3T3 cells, EGF-stimulated, PAK G-LISA active GTPase, stronger effect = lower value. The essentials:
as §1

Results filed as inconclusive are left out. The source made the active and inactive calls.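 The calls were made as follows: active = compounds that lower growth-factor-driven active Cdc42 or Rac1 at 10 micromolar by more than 15 percent; inactive = the rest, inconclusive results apart.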

`NS(=O)(=O)c1ccc(N2N=C(c3ccccc3)CC2c2ccc(Br)cc2)cc1` (centres undefined): the normalized active GTPase was 1.12 in assay [1] (active GTPase, at 1 µM); 0.895 (inactive) in assay [1] (at 10 µM); 0.5 in assay [2] (active GTPase, at 1 µM); 0.47 in assay [2] (at 10 µM).
As for `COc1ccc(C2CC(c3ccccc3)=NN2c2ccc(S(N)(=O)=O)cc2)cc1OC` (centres undefined), the normalized active GTPase in assay [1] (active GTPase, at 1 µM) was 0.87; in assay [1] (at 10 µM), 0.856 (inactive).
Take `Cc1ccc(C2CC(c3ccccc3)=NN2c2ccc(S(N)(=O)=O)cc2)cc1` (centres undefined): the normalized active GTPase in assay [1] (active GTPase, at 1 µM) was 0.994; in assay [1] (at 10 µM), 0.667; in assay [2] (active GTPase, at 1 µM), 0.782; in assay [2] (at 10 µM), 0.941 (inactive).
`Cc1cccc(C2CC(c3ccccc3)=NN2c2ccc(S(N)(=O)=O)cc2)c1` (centres undefined): the normalized active GTPase in assay [1] (active GTPase, at 1 µM) is 0.979; in assay [1] (at 10 µM), 0.726; in assay [2] (active GTPase, at 1 µM), 1.09; in assay [2] (at 10 µM) it was 0.932 (inactive).
As to `COc1ccc(C2CC(c3cccc(OC)c3)=NN2c2ccc(S(N)(=O)=O)cc2)cc1` (centres undefined), the normalized active GTPase in assay [1] (active GTPase, at 1 µM) was 0.442; in assay [1] (at 10 µM) it was 1.25 (inactive).
With `NS(=O)(=O)c1ccc(N2N=C(c3ccccc3)CC2c2cccc(Br)c2)cc1` (centres undefined), the normalized active GTPase in assay [1] (active GTPase, at 1 µM) is 0.764; in assay [1] (at 10 µM), 1.4 (inactive); in assay [2] (active GTPase, at 1 µM), 0.556; in assay [2] (at 10 µM) it was 0.691.
Take `COc1ccc(C2CC(c3ccccc3)=NN2c2ccc(S(N)(=O)=O)cc2)cc1` (centres undefined): the normalized active GTPase in assay [1] (active GTPase, at 1 µM) is 0.923; in assay [1] (at 10 µM), 0.626; in assay [2] (active GTPase, at 1 µM), 0.724; in assay [2] (at 10 µM), 0.612.

The values are drawn from PubChem BioAssay AID2375 (NMMLSC, 2010).
